This is an account of results in the EternaBench riboswitch data.

Broadly, the apparent Kd is a dissociation constant that holds for the conditions of the assay.

The subject of this series is MS2 coat protein. The experiment in a line: apparent Kd, MS2 coat protein; higher = weaker binding; RNA-MaP array; FMN 200 µM where present. The method in brief:
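In 100 mM Tris-HCl pH 7.5, 80 mM KCl, 4 mM MgCl2, BSA, DTT, yeast tRNA and Tween-20, SNAP-549-labelled MS2 coat protein was titrated from 0.7 or 1.5 nM, doubling to 3 µM, over designs transcribed by stalled E. coli RNA polymerase on Illumina sequencing-chip clusters. This was done first without ligand, then with ligand held constant. After green signal was normalised to red-channel RNA signal and control-cluster median Fmax, the apparent Kd was taken as the median of filtered per-cluster binding-curve fits.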

The mark [1] stands for this setting: designed as: OFF switch for flavin mononucleotide, no ligand.
[2] abbreviates: ligand present: flavin mononucleotide, designed as: OFF switch for flavin mononucleotide.
Setting [3] is: designed as: ON switch for flavin mononucleotide, no ligand.
Setting [4] is: ligand present: flavin mononucleotide, designed as: ON switch for flavin mononucleotide.

Regarding “GGUGGCGUGAUAACGCUAGCUAUAACAUGAGGAUCACCCAUGUAGGAUAUCCCGCCGUGAGGGCGGGAGAAGGACAACCGAUGG”, the “apparent Kd” value was 28.5 nM under setting [1] and 30.8 nM under setting [2].

On to “GGAGGACGAAACAUGAGGAUCACCCAUGUGUUAUAAUUAAUAUAGGAUAUGUUUAUACUUUUUGGGCAGAAGGAUGAUAAUGUU”, for which the “apparent Kd” value is, setting by setting: under setting [3], 22.2 nM; under setting [4], 19.7 nM.

“AUUUUAUAAUAGAAGGAGGACUUCAUGAGGAUCACCCAUGUGUUAGUACCUAGGAUAUGUAAUAACAUGAGGAUCACCCAUGUC”: the “apparent Kd” value is 49.5 nM under setting [3] and 40.3 nM under setting [4].

Consider “GGGCCCGGAGGAUAUACAAUUGUGUGUGGAAACGCGCGCGUACAUGAGGAUCACCCAUGUAGAAGGCCGGGCCC”, for which the “apparent Kd” value is, setting by setting: under setting [1], 15.9 nM; under setting [2], 54.6 nM.

Regarding “UCCUUCUGUUGAGGAUAUGUAAGACAGCGGCUGCUAUUGCGGCCCGCUGAUACAGAAGGCAACAUGAGGAUCACCCAUGUUCAA”, the “apparent Kd” value runs as follows: under setting [1], 22.9 nM; under setting [2], 163 nM.

On to “GUCAGCUCGUGAGGAUAUACAACAAUGCUUCGGCAGUGUAUUAAGAUCACAUGAGGAUCACCCAUGUAGAAGGCACGAGCUGAU”, for which the “apparent Kd” value is, setting by setting: under setting [1], 7.66 nM; under setting [2], 73.7 nM.

Turning to “GCGGAACAUGAGGAUCACCCAUGUAUCCGAAAUAUGGACUCACAGGAUAUCCCGAGUUGCCAGUCGGAGAAGGGUGACUCCAGC”, the “apparent Kd” value was 12.3 nM under setting [3] and 8.09 nM under setting [4].

For “GCCGAAGGAGGAUAUACACCCGGUGGCAAAACGCCGGCUCGACAUGAGGAUCACCCAUGUAGAAGGCCUGUGGU”, the “apparent Kd” value reads like this: under setting [1], 16.4 nM; under setting [2], 18 nM.

As for “UGAAAUCAUGUAGGAUAUGCAUGGCGCAGCUACGCAGAAGGACAUGAGGAUCACCCAUGUUAUAGCUACCCAGUUCGGUGGCAA”, the “apparent Kd” value came out at 30.6 nM under setting [1] and 173 nM under setting [2].

Turning to “GGCUGCGUUGUGAAGGAUAUCCGCGUCUGGACAUGAGGAUCACCCAUGUAUGCUUGGAUCAUGCCGGAGAAGGUCACGAAUGAUU”, the “apparent Kd” value reads like this: under setting [3], 34.3 nM; under setting [4], 17 nM.

Turning to “CAUAUGUGAGGAUAUGACAAUGGUAUCUUCGGAUACCAUUGUCAGAAGGCACAUGAGGAUCACCCAUGUGGAUC”, the “apparent Kd” value was found to be 222 nM under setting [1] and 30.7 nM under setting [2].

Take “GGAAAGUGAGGAUAUGGUAAUUUAAUUAUUAAUUAAUUAAUCCAGAAGGCACAUGAGGAUCACCCAUGUAAAGG”: the “apparent Kd” value runs as follows: under setting [1], 35.9 nM; under setting [2], 61.4 nM.

As to “GGAAAACAUGAGGAUCACCCAUGUGAGGAUAUCGAUGUCCACCCACCCGUGCGGGACUCGAGAAGGCACUUGGA”, the “apparent Kd” value under setting [1] stood at 44.4 nM and the “apparent Kd” value under setting [2] came to 148 nM.

In the case of “UAAUAAUAAUAAUACGUCAUUACAUGAGGAUCACCCAUGUAUAAGGAUAUGCAGUGGAAUACACUGCAGAAGGUAUACAAGACG”, the “apparent Kd” value under setting [1] is 22.6 nM and the “apparent Kd” value under setting [2] was determined as 26.7 nM.

For the sequence “ACUGCAUAGGCAGGAUAUGCAAAAGCAGAUGCAAAGCAUUUGUAAAACACAUGAGGAUCACCCAUGUAGAAGGGCCUGUGCAGU”, the “apparent Kd” value turned out to be 21 nM under setting [1] and 20.7 nM under setting [2].

Take “UGAGCGACCACAGGAUAUACUUGGGAAGACCGAGUAGAAGGGUGGAAGAGCGUGCAGUGACAUGAGGAUCACCCAUGUGGUUGU”: the “apparent Kd” value is 122 nM under setting [3] and 82.2 nM under setting [4].

For the sequence “UAAUAUUUAUAAUAUUAUUACAUUAGAAGGCAAGACAUGUGGAUACAUGAGGAUCACCCAUGUAUUGAGGAUAUAGACAUAUAU”, the “apparent Kd” value runs as follows: under setting [1], 14.6 nM; under setting [2], 21.7 nM.

“ACAUAAUACGAGAAGGGAGUACAUGAGGAUCACCCAUGUGCUCAGAUGUACUCAGGAUAUCGGCUGACGCAAGGUUCAGGGAAU”: the “apparent Kd” value by setting is: under setting [1], 10.9 nM; under setting [2], 128 nM.

For the sequence “GUGGUACAUGAGGAUCACCCAUGUUAGGAUAUCGCGUGGUUUUUUGCGGCCGCGCGCGCGAGAAGGGACGUCUU”, the “apparent Kd” value is 41.4 nM under setting [1] and 31.7 nM under setting [2].

As to “CACUUCCCGUCAGGAUAUCGCCGUAGGUCCUCGGGUCUCGCCGUCAUACAUGAGGAUCACCCAUGUGAGAAGGGACGGGUUUCA”, the “apparent Kd” value runs as follows: under setting [1], 16.4 nM; under setting [2], 107 nM.

For the sequence “AGAAAUUCAGGAUAUACAUGAGGAUCACCCAUGUUUGGCGGAGGCGCCGAGAUCCCACGUAGAAGGGAAAAGAC”, the “apparent Kd” value turned out to be 28 nM under setting [1] and 50.6 nM under setting [2].

For “AUUUGAAUCGUAGGAUAUCGCUUAAAUUUACCACGAGAAGGACGAACAUGAGGAUCACCCAUGUAACAUGGUGAAGAUAAUUUG”, the “apparent Kd” value came to 31.6 nM under setting [1] and 120 nM under setting [2].

As for “GAGAAGAAGUUAGGAUAUUGGAUAGGGACGGACUAAGAAGGAGCACAUACAUGAGGAUCACCCAUGUUAGAAGAAGAUCCUCCA”, the “apparent Kd” value runs as follows: under setting [1], 32.3 nM; under setting [2], 25.5 nM.

With “CUUUUGUGAGGAUAUUCGUCAUAAGGUUGUAAACCUGUGACGAAGAAGGCACAUGAGGAUCACCCAUGUGUCCU”, the “apparent Kd” value under setting [1] turned out to be 15.7 nM and the “apparent Kd” value under setting [2] stood at 26.4 nM.

For the sequence “UUACUACAUGAGGAUCACCCAUGUCAGGAUAUUGGAUAUGCCUUGGAAUACGUGUUUACAAGAAGGGACUAUAU”, the “apparent Kd” value was determined as 23.4 nM under setting [1] and 21.4 nM under setting [2].

On to “CCGUUACAUGAGGAUCACCCAUGUGAGGAUAUCGAUGUGACUGGCAGCGUGCGGGACUCGAGAAGGCACUUGGC”, for which the “apparent Kd” value under setting [1] was 74.6 nM and the “apparent Kd” value under setting [2] amounted to 58.5 nM.

On to “UUAUUAUAUGUAGGAUAUGCAUAUUAUUAUUGUGCAGAAGGACAUGAGGAUCACCCAUGUAUACUAUUAUUAUAUAUUAUAUAU”, for which the “apparent Kd” value under setting [1] is 10.8 nM and the “apparent Kd” value under setting [2] came to 13.6 nM.

Consider “GCUGCAUAGGCAGGAUAUGCAAUAAUUCGAAUAAAAUAUAACGAAUUAACAUGAGGAUCACCCAUGUAGAAGGGCCUGUGCAGC”, for which the “apparent Kd” value under setting [1] is 5.51 nM and the “apparent Kd” value under setting [2] is 4.99 nM.

For the sequence “CCAUGCGGAUGAGGAUAUUCAUUUAUGAGGAUAGAAGAAGGCAUACAUGAGGAUCACCCAUGUAUACGCAUGAGGAUCCCUUAC”, the “apparent Kd” value by setting is: under setting [1], 34.2 nM; under setting [2], 27.2 nM.

Take “CUCAUGUAAGGAUAUCUACGCGCUAAGGUGCGUCUAUCACAAGAGAAGGUACAUGAGGAUCACCCAUGUAAAGA”: the “apparent Kd” value under setting [1] stood at 103 nM and the “apparent Kd” value under setting [2] is 127 nM.

Consider “AGGUAAACCACAGGAUAUGGCUAGCAUAGCUAGCCAGAAGGGUGGUCGAAACCAUGUAAAUACAUGAGGAUCACCCAUGUAUCC”, for which the “apparent Kd” value reads like this: under setting [3], 566 nM; under setting [4], 75.3 nM.

Consider “CGUUGGUUAGGAUAUGCCCUCCUGGUGGGAAGGCCGGGUGGGUAGAAGGGACAUGAGGAUCACCCAUGUAUGGA”, for which the “apparent Kd” value reads like this: under setting [1], 72.3 nM; under setting [2], 26.8 nM.

As for “GAUAGGACAGAGAAGGACGUAGCUAGAGAUACUAGCAUAAAGUCCUCAACAUGAGGAUCACCCAUGUAGGAUAUCUGUCCUAUC”, the “apparent Kd” value is 6.39 nM under setting [1] and 7.13 nM under setting [2].

Take “AAUGUUUGAUUCCACCUAUACAUGAGGAUCACCCAUGUUAUCGAGGAUAUGCAUUAGAGUGUUUAGCAGAAGGCGAUGUAAUUG”: the “apparent Kd” value is, setting by setting: under setting [1], 8.34 nM; under setting [2], 23 nM.

With “GUAGCAUUGAGAGGAUAUCCAUACCGGAAACGGACAUGAGGAUCACCCAUGUGGCGAAAGCCGUGGGAGAAGGCUCUAUGCUAC”, the “apparent Kd” value by setting is: under setting [3], 8.39 nM; under setting [4], 4.32 nM.

With “UCGAUAAGGAGAGGAUAUGGACAUGAGGAUCACCCAUGUACAUGGGAAUAUAUUCUGAAUUUUUACUAGAAGGCUUACAUAAAU”, the “apparent Kd” value came to 20.8 nM under setting [1] and 17.1 nM under setting [2].
